Active and inactive are the calls of the source. No cut-off for these calls is given here.
Assays:
DU-145 [1] = assay: Induction of apoptosis in human DU145 cells assessed as increase in Bax to Bcl2 ratio at 0.08 to 0.32 uM after 24 hrs by Western blot analysis; type: functional, cell-based
How it was run: (§1)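 DU-145 cells (5 × 10^5/well) in 10% FCS Ham's F-12K overnight, treated in duplicate with compound or vehicle 24 h; lysed (Tris pH 8, EGTA, NaCl, NP-40, Triton X-100), protein by BCA. Blots blocked in 5% milk, probed for AKT, p-AKT Ser473, mTOR, p-mTOR Ser2448, Bax, Bcl-2, β-actin; ECL detection, densitometry relative to control; three separate experiments.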

DU-145 [2] = assay: Effect on Akt protein expression in human DU145 cells at 0.08 to 0.32 uM after 24 hrs by Western blot analysis; type: functional, cell-based; how it was run: as §1
[3] = biological target: Serine/threonine-protein kinase mTOR (Homo sapiens) (UniProt P42345); assay: Reduction in phosphorylated mTOR protein expression in human DU145 cells at 0.08 to 0.32 uM after 24 hrs by Western blot analysis; type: functional, cell-based; settings: DU-145; how it was run: as §1
[4] = Apparent permeability across basolateral to apical side in human Caco2 cells at 0.5 uM measured after 30 mins by LC-MS/MS analysis; type: ADME, cell-based; settings: Caco-2
How it was run: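 Caco2 monolayers (passages 20−40) grown 21 days at 37 °C, 5% CO2; integrity checked by TEER. Test drug 0.5 μM applied in triplicate, apical pH 6.8, basolateral pH 7.4, 37 °C for 30 min, A→B and B→A. Donor and receiver sampled, concentration by LC−MS/MS; Papp calculated; efflux ratio = Papp B→A / Papp A→B.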

DU-145 [5] = assay: Antiproliferative activity against human DU145 cells at 2 uM after 72 hrs by CCK8 assay; type: functional; settings: DU-145, 72 h
How it was run: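 DU-145 screening at single concentration 2 μM for 72 h, proliferation by CCK-8 (cells 5 × 10^3/well in 10% FCS DMEM). Percent inhibition vs untreated, background-corrected; mean ± SD from three independent experiments.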

DU-145 [6] = assay: Antiproliferative activity against human DU145 cells after 72 hrs by CCK8 assay; type: functional, cell-based; settings: DU-145, 72 h
How it was run: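 CCK-8 assay: DU-145, H460, Bxpc-3, BEL-7404 and nontumor WPMY-1 cells seeded at 5 × 10^3 cells/well in 10% FCS DMEM overnight, then exposed in triplicate to 0.041−10 μM for 72 h. CCK-8 added for final 30 min, absorbance 450 nm; inhibition relative to medium-only controls after background subtraction; IC50 as concentration giving 50% inhibition.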

Mus musculus [7] = assay: Acute toxicity in ICR mouse assessed as mortality at 640 mg/kg, oral gavage after 4 hrs; type: organism-based; settings: in vivo
How it was run: (§2)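 ICR mice of both sexes, 7 weeks old, held under SPF conditions. Each got one gavage dose (800, 640, 512, 409.6 or 327.8 mg/kg) or vehicle, n = 8 per group. Deaths were recorded at 1 h, 4 h, 3 d and 4–14 d. Behaviour, water and food intake, body weight and activity were followed to day 14. LD50 given with 95% confidence limits.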

Mus musculus [8] = assay: Acute toxicity in ICR mouse assessed as mortality at 512 mg/kg, oral gavage after 4 hrs; type: organism-based; settings: in vivo; how it was run: as §2
Mus musculus [9] = assay: Acute toxicity in ICR mouse assessed as mortality at 409.6 mg/kg, oral gavage after 4 hrs; type: organism-based; settings: in vivo; how it was run: as §2
Mus musculus [10] = assay: Acute toxicity in ICR mouse assessed as mortality at 409.6 mg/kg, oral gavage after 4 to 14 days; type: organism-based; settings: in vivo; how it was run: as §2
Mus musculus [11] = assay: Acute toxicity in ICR mouse assessed as mortality at 327.8 mg/kg, oral gavage after 4 hrs; type: organism-based; settings: in vivo; how it was run: as §2
[12] = Acute toxicity in ICR mouse assessed as survival at 800 mg/kg, oral gavage on day 14; type: organism-based; settings: in vivo; how it was run: as §2
[13] = Acute toxicity in ICR mouse assessed as survival at 409.6 mg/kg, oral gavage on day 14; type: organism-based; settings: in vivo; how it was run: as §2
[14] = Acute toxicity in ICR mouse assessed as survival at 327.8 mg/kg, oral gavage on day 14; type: organism-based; settings: in vivo; how it was run: as §2
DU-145 [15] = assay: Anticancer activity against human DU145 cells xenografted in BALB/c mouse assessed as decrease in tumor growth at 8.5 mg/kg, oral gavage for 21 days relative to vehicle treated control; type: functional; settings: DU-145, po, 504 h
How it was run: (§3)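 Male BALB/c nude mice (6−8 weeks, 18−22 g) implanted subcutaneously on right axillary flank with 2 × 10^6 DU-145 cells in 0.1 mL saline. At 100 ± 30 mm3 tumors, randomized (n = 5/group) to daily gavage for 21 days; vehicle DMSO/Cremphor EL/PBS 1:1:8. Tumor volume every 3 days; tumors excised and weighed at end; TGI from mean tumor weights vs vehicle; body weight tracked.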

DU-145 [16] = assay: Anticancer activity against human DU145 cells xenografted in BALB/c mouse assessed as decrease in tumor growth at 17 mg/kg, oral gavage for 21 days relative to vehicle treated control; type: functional; settings: DU-145, po, 504 h; how it was run: as §3
DU-145 [17] = assay: Induction of cell cycle arrest in human DU145 cells assessed as cells accumulation at G2/M phase at 0.08 uM after 24 hrs by propidium iodide staining-based flow cytometry (reference value: 22%); type: functional
DU-145 [18] = assay: Induction of cell cycle arrest in human DU145 cells assessed as cells accumulation at G0/G1 phase at 0.16 uM after 24 hrs by propidium iodide staining-based flow cytometry (reference value: 54%); type: functional
DU-145 [19] = assay: Induction of cell cycle arrest in human DU145 cells assessed as cells accumulation at S phase at 0.16 uM after 24 hrs by propidium iodide staining-based flow cytometry (reference value: 24%); type: functional
DU-145 [20] = assay: Induction of apoptosis in human DU145 cells assessed as chromatin condensation and fragmentation at 0.08 to 0.32 uM after 24 hrs by Hoechst staining-based fluorescence microscopy; type: functional, cell-based
How it was run: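 DU-145 cells exposed 24 h to compound or vehicle (0.1% DMSO), fixed in methanol 30 min, stained with 1 mg/mL Hoechst 33258, and scored under fluorescence microscope for chromatin condensation and nuclear fragmentation; three separate experiments.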

Cytochrome P450 1A2 = biological target: T1, Cytochrome P450 1A2 (Homo sapiens, UniProt P05177); assay: Inhibition of CYP1A2 in human liver microsomes after 1 hr by LC-MS/MS analysis
T1 sequence (P05177 whole entry): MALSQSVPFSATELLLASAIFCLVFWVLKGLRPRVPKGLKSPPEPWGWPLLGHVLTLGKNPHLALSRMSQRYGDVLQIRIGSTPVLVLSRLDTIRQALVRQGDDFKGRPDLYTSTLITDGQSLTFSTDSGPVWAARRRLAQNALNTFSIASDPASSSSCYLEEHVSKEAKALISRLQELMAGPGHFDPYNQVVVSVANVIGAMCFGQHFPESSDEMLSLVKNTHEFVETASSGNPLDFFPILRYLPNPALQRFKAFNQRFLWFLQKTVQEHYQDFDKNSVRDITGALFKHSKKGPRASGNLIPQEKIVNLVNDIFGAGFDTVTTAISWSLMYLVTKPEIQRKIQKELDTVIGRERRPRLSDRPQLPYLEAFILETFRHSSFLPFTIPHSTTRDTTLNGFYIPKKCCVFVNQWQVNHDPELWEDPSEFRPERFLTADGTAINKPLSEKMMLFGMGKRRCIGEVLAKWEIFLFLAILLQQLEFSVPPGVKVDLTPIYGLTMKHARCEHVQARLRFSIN

CC1(C)CC[C@]23CC[C@@]4(C)[C@]5(C)CC[C@H]6C(C)(C)C(=O)C(C#N)=C[C@]6(C)C5=CC(=O)[C@@]4([C@@H]2C1)N(C1CCCCC1)C3=O
Activity (DU-145 [1]): Active
Activity (DU-145 [2]): inactive
inhibition [3]: Active
Papp B→A at 0.5 h, 0.5 µM [4]: 0.059 ×10⁻⁶ cm/s
inhibition at 2 µM (DU-145 [5]): 75%
IC50 (DU-145 [6]): 390 nM
Activity (Mus musculus [7]): Non-toxic
Activity (Mus musculus [8]): Non-toxic
Activity (Mus musculus [9]): Non-toxic
Activity (Mus musculus [10]): Non-toxic
Activity (Mus musculus [11]): Non-toxic
survival at 14 day [12]: 0%
survival at 14 day [13]: 88%
survival at 14 day [14]: 100%
inhibition in vivo at 8.5 mg/kg (DU-145 [15]): 30%
inhibition in vivo at 17 mg/kg (DU-145 [16]): 62%
Activity (DU-145 [17]): 19%
Activity (DU-145 [18]): 68%
Activity (DU-145 [19]): 10%
Activity (DU-145 [20]): Active
IC50 (Cytochrome P450 1A2): > 100000 nM

— ChEMBL document CHEMBL3580660, “Synthesis and Biological Evaluation of Novel Olean-28,13β-lactams as Potential Antiprostate Cancer Agents” (J Med Chem, 2015)
